The values that follow come from PubChem BioAssay AID651846 (The Scripps Research Institute Molecular Screening Center, 2012).

Activity calls are given as the source filed them.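 The calls were made as follows: active = IC50 at or below 10 µM; inactive = IC50 above 10 µM.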

The subject of this test is CHO-S GAL4-VP16 UAS luciferase reporter, luminescence. Description: repression of VP16-driven reporter luminescence – CHO-S cells, counter-screen for NR2E3 agonist project, late-stage follow-up (AID 651846). In outline: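 system = transfected CHO-S cells, GAL4-VP16 UAS luciferase reporter | control set = reporter-only cells lacking VP16 (100%) and DMSO-treated VP16 cells (0%) | detection = One-Glo luminescence | dosing = dose-response concentration series | read-out = % inhibition of luciferase signal | replication = triplicates | times = compound exposure 24 h at 37 °C, 16 h post-transfection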

For the compound `Cc1cc(C)cc(NC(=O)CCc2nc3sc4c(c3c(=O)[nH]2)CCCC4)c1`, the IC50 is > 39.8 µM (inactive).

As to `Cc1cccc(OCCCC(=O)Nc2nc3ccccc3[nH]2)c1`, the IC50 is > 39.8 µM (inactive).

As to `Cc1cnc(NC(=O)CCCc2nc3ccccc3s2)s1`, the IC50 is > 39.8 µM (inactive). Next, `O=C(Nc1cccc(NC(=O)c2c(F)cccc2F)n1)c1c(F)cccc1F`: > 39.8 µM (inactive). Next, `NC(=O)c1nn(-c2ccccc2)nc1NC(=O)CSc1nnnn1-c1ccc(Cl)cc1`: > 39.8 µM (inactive); `Cc1cnc(NC(=O)C2CC(=O)N(c3ccc4c(c3)OCCO4)C2)s1` (stereo unspecified): > 39.8 µM (inactive). Next, `Cc1ccc(CN2CC(C(=O)Nc3ncc(C)s3)CC2=O)cc1` (stereo unspecified): > 39.8 µM (inactive); `O=c1c(Cl)c(N2CCN(c3ccc(F)cc3)CC2)cnn1C12CC3CC(CC(C3)C1)C2`: > 39.8 µM (inactive); `COc1ccc(S(=O)(=O)N2CCCCC2)cc1NC(=S)Nc1ccccc1`: > 39.8 µM (inactive). With `Cc1ccc(NC(=O)CSc2nnnn2-c2ccc3c(c2)OCO3)cc1C`, the IC50 is > 39.8 µM (inactive). As for `O=C(CSc1nnnn1-c1ccc2c(c1)OCCO2)Nc1nc2c(s1)CCCC2`, the IC50 is > 39.8 µM (inactive). With `COc1ccc(NC2c3ccccc3C(=O)N2Cc2ccccc2Cl)cc1OC` (stereo unspecified), the IC50 was > 39.8 µM (inactive).

Consider `COc1cccc(N2CCN(c3nc(-c4ccccc4C)cc(=O)[nH]3)CC2)c1`, for which the IC50 is > 39.8 µM (inactive). Next, `COc1cccc(NC(=O)CSc2nc3ncc(Br)cc3[nH]2)c1`: > 39.8 µM (inactive). As to `COc1cc2nc(CN3CC=C(c4ccccc4)CC3)[nH]c(=O)c2cc1OC`, the IC50 is > 39.8 µM (inactive). Next, `COc1ccc2c(CC(=O)Nc3ncc(C)s3)coc2c1`: > 39.8 µM (inactive). Next, `COc1ccc(S(=O)(=O)N2CCCCC2)cc1NC(=S)Nc1cccc(Cl)c1C`: > 39.8 µM (inactive). Next, `O=c1cc(N2CCN(c3cccc(Cl)c3)CC2)[nH]c(=O)n1C1CCCCC1`: > 39.8 µM (inactive); `O=C(O)CC1(CC(=O)Nc2cc(C(F)(F)F)cc(C(F)(F)F)c2)CCCCC1`: 7.72 µM.

As to `COc1ccc(OC)c(NC(=O)CSc2nnnn2-c2ccc3c(c2)OCO3)c1`, the IC50 was > 39.8 µM (inactive).

For the compound `Cc1ccc(-c2nc(NC(=O)CSc3nnnn3-c3ccccc3)ns2)cc1`, the IC50 is > 39.8 µM (inactive).

On to `Cc1cnc(NC(=O)Cc2ccc(Br)cc2)s1`, for which the IC50 is > 39.8 µM (inactive).

On to `Cc1cccc(C(=O)N[C@H](C(=O)Nc2ncc(C)s2)C(C)C)c1`, for which the IC50 is > 39.8 µM (inactive).

`O=C(CSc1nnnn1-c1ccc(O)cc1)Nc1ccc(N2CCOCC2)c(Cl)c1`: the IC50 is > 39.8 µM (inactive). As for `Cc1ccnc(NC(=O)CSc2cc(=O)n(C)c3ccccc23)c1`, the IC50 was > 39.8 µM (inactive). Next, `Cc1onc(-c2ccccc2Cl)c1C(=O)Nc1nc2c(s1)CCCC2`: > 39.8 µM (inactive).
